Source: PubChem BioAssay
NPY-Y1 antag – NPY-Y1 receptor antagonists, primary screen, cell-based; HEK293-CNG Y1 cells, membrane potential fluorescence; NPY at EC95, then isoproterenol; inhibition, % at 3.6 µM; 200,000 compounds, 1% hits; AID 1040, 2008;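 active = inhibition above the campaign mean inhibition of all tested compounds plus 3 SD, cut at about 20% in these data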;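 note: 0% = DMSO wells given NPY plus isoproterenol and 100% = isoproterenol alone without NPY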
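Test system: HEK293 cells co-expressing NPY Y1 receptor and cyclic-nucleotide gated channel; Also added: NPY (25 nM), isoproterenol (1 µM), Ro 20-1724 (25 µM); Compound dosing: one concentration, 3.6 µM, in 0.4% DMSO; Timing: dye 3 h, compound 60 min room temperature, stimulation 45 min; Technique: Membrane-potential fluorescent dye readout.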
NPY-Y2 antag – NPY-Y2 receptor antagonists, primary screen, cell-based. Neuropeptide Y receptor type 2 (Homo sapiens), P49146. NPY-Y2 expressing cells, antagonist mode. inhibition, % at 2.7 µM. 140,000 compounds, 0.99% hits. AID 793, 2007;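 note: 0% = vehicle with agonist challenge and 100% = reference antagonist with challenge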
Target sequence (P49146 whole entry, looked up): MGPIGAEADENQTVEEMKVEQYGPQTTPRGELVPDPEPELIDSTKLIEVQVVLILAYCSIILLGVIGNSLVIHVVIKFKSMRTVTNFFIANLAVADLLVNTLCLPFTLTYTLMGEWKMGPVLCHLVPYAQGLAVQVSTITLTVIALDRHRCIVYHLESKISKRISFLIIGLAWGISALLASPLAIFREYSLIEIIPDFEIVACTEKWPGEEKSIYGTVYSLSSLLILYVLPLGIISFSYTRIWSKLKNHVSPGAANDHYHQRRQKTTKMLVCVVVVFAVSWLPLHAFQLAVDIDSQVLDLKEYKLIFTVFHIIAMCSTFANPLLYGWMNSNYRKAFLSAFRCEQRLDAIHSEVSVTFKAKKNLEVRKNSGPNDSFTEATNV
NPY2 pot ag – NPY-Y2 potentiators or agonists, primary screen, cell-based; Neuropeptide Y receptor type 2 (Homo sapiens), P49146; cells expressing NPY-Y2, potentiator/agonist read-out; activation, % at 3.6 µM; 220,000 compounds, 0.45% hits; in the data active = activation above about 27%;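 note: cells stimulated with NPY near EC25 plus isoproterenol at EC100; 0% = vehicle plus submaximal agonist and 100% = vehicle plus saturating agonist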
EP2 modulator – EP2 receptor modulators, cAMP readout, primary screen, cell-based, HTRF cAMP, PGE2 stimulation; Prostaglandin E2 receptor EP2 subtype (Homo sapiens), P43116; EP2-expressing cells, cAMP HTRF FRET, PGE2 co-stimulation; induction, % at 25 µM; 260,000 compounds, 0.83% hits; AID 940, 2007;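 active = compounds whose cAMP rise, as percent of the full-agonist control response, exceeds 60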;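 note: rat C6 glioma line stably carrying human EP2 under a CMV promoter; the protocol text gives 20 µM as final concentration; 100% = response of wells given 1 µM PGE2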
Target sequence (P43116 whole entry, looked up): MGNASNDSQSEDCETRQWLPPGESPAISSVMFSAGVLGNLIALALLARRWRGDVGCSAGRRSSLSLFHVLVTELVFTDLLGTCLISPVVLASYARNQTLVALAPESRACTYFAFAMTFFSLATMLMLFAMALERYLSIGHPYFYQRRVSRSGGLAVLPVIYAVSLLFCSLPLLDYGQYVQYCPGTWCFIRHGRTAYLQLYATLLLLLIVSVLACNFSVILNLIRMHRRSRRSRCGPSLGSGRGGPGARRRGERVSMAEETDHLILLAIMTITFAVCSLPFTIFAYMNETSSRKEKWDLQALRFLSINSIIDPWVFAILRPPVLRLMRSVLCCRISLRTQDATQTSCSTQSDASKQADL
NPY-Y1 PAM-ag – NPY-Y1 receptor potentiators or agonists, primary screen, cell-based; Neuropeptide Y receptor type 1 (Homo sapiens), P25929; NPY-Y1 expressing cells, potentiator/agonist activation; activation, % at 3.6 µM; 220,000 compounds, 0.37% hits; in the data active = activation above about 33%, passing the limit was not always enough;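 note: cells stimulated with NPY at EC10 then isoproterenol at EC100; 0% = low agonist plus stimulus and 100% = saturating agonist plus stimulus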
PGE2 EP2 inh – human EP2 receptor antagonists, primary screen, TR-FRET cAMP, C6 glioma cells. 260,000 compounds, 0.52% hits. C6 glioma cells expressing human EP2; cells stimulated with saturating PGE2. inhibition, % at 25 µM. AID 1422, 2008. Prostaglandin E2 receptor EP2 subtype (Homo sapiens), P43116;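 active = percent inhibition above 40 after rounding to a whole number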;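 note: rat C6 glioma host cells with rolipram phosphodiesterase inhibitor present; the protocol text gives 20 µM as final concentration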
NPY-Y1 ant conf – NPY-Y1 receptor antagonists, retest of hits, confirmation, HEK293-CNG cells, membrane potential fluorescence, triplicate. shares compounds with NPY-Y1 antag. cAMP; NPY challenge against isoproterenol-raised cAMP. inhibition, % at 3.6 µM. 1,200 compounds, 21% hits; in the data active = inhibition above about 20%;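 note: 0% = vehicle with agonist plus stimulus and 100% = stimulus alone without agonist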
NPY-Y2 antag ct – NPY-Y2 receptor antagonists, selectivity check, confirmation, counter-screen for NPY-Y1 antagonist project, HEK293-CNG cells, membrane potential fluorescence, triplicate. antagonism; cells given NPY, then isoproterenol. 1,200 compounds, 28% hits. shares compounds with NPY-Y1 antag. AID 1255, 2008. inhibition, % at 3.6 µM;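 note: 0% = DMSO with agonist challenge and 100% = reference antagonist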
Active calls of the source: *. Most compounds without a hit are left out; they make up all but 2.8% or so of the library. Cut-off read from the data, not from the text of the source, unless noted: active = inhibition above about 17%; inactive = the rest.

How did CCCCOc1ccc(C(=O)OC(C)CN(C)C)cc1 (centres undefined) do in these assays?
NPY-Y1 antag: 24*; NPY-Y2 antag: 11; NPY2 pot ag: -34; EP2 modulator: -31; NPY-Y1 PAM-ag: -31; NPY-Y1 ant conf: 6; NPY-Y2 antag ct: 9

How did CCn1c(Sc2nc(C)nc3scc(-c4cccs4)c23)n[nH]c1=O do in these assays?
NPY-Y1 antag: 21*; NPY-Y2 antag: 2; NPY2 pot ag: -2; EP2 modulator: 16; NPY-Y1 PAM-ag: -3; PGE2 EP2 inh: 7; NPY-Y1 ant conf: 7; NPY-Y2 antag ct: 37*

Results for Cc1nc2cc(-c3cccs3)nn2c(NCCCN(C)C)c1C ?
EP2 modulator: -36; PGE2 EP2 inh: 8

How did COc1ccc(-c2ccc(-c3noc(-c4ccco4)n3)c(OC)n2)cc1 do in these assays?
NPY-Y1 antag: 78*; NPY-Y2 antag: 1; NPY2 pot ag: 6; EP2 modulator: 38; NPY-Y1 PAM-ag: -3; PGE2 EP2 inh: 8; NPY-Y1 ant conf: 3; NPY-Y2 antag ct: 5

Results for Cc1ccc(CSc2ncccc2C(=O)O)cc1 ?
NPY-Y1 antag: 23*; NPY-Y2 antag: 12; NPY2 pot ag: -15; EP2 modulator: 9; NPY-Y1 PAM-ag: -21; PGE2 EP2 inh: 4; NPY-Y1 ant conf: 11; NPY-Y2 antag ct: 6

Results for CCN1CCCC1CN(Cc1ccc(O)c(OC)c1)Cc1ccccn1 (centres undefined) ?
EP2 modulator: 1; PGE2 EP2 inh: 8

Results for COC(=O)c1c(N)sc(C(=O)Nc2cccc(Cl)c2C)c1C ?
EP2 modulator: -50; PGE2 EP2 inh: 20

How did CN(C)c1cc[n+](/C(C(=S)Nc2ccc(SC(F)F)cc2)=C(/[O-])c2ccccc2)cc1 do in these assays?
NPY-Y1 antag: 0; NPY2 pot ag: 7; EP2 modulator: -4; NPY-Y1 PAM-ag: 9; PGE2 EP2 inh: 4

What do the screens show for `Cc1ccc(Nc2c(-c3ccccc3O)nc3ncccn23)cc1`?
NPY2 pot ag: 9; EP2 modulator: 0; NPY-Y1 PAM-ag: 13; PGE2 EP2 inh: 7

Results for CCOc1nc(-c2ccc(C)cc2)ccc1-c1noc(COC)n1 ?
NPY-Y1 antag: 8; NPY-Y2 antag: 0; NPY2 pot ag: -10; EP2 modulator: 43; NPY-Y1 PAM-ag: -33; PGE2 EP2 inh: 10

What do the screens show for `O=c1oc(Nc2cccc(F)c2)nc2ccccc12`?
NPY-Y1 antag: 3; NPY-Y2 antag: 2; NPY2 pot ag: -11; EP2 modulator: -29; NPY-Y1 PAM-ag: 12; PGE2 EP2 inh: 8

How did Cc1cc2nc(SCCOC(=O)Nc3ccccc3)nc(C)c2cc1C do in these assays?
NPY-Y1 antag: 23*; NPY-Y2 antag: 6; NPY2 pot ag: -3; EP2 modulator: -46; NPY-Y1 PAM-ag: -32; PGE2 EP2 inh: 6; NPY-Y1 ant conf: 4; NPY-Y2 antag ct: 14

Results for COc1cccc(/C(O)=C2/C(=O)C(=O)N(CCN(C)C)C2c2cccs2)c1 (centres undefined) ?
EP2 modulator: 4; PGE2 EP2 inh: 19

What do the screens show for `CCNc1cc(N2CCOCC2)nc(SC)n1`?
NPY-Y1 antag: -1; NPY2 pot ag: -9; EP2 modulator: -18; NPY-Y1 PAM-ag: 4; PGE2 EP2 inh: 7

How did O=C(Nc1ccc2nc(-c3ccc(Br)o3)[nH]c2c1)c1cccs1 do in these assays?
NPY-Y1 antag: 21*; NPY-Y2 antag: 6; NPY2 pot ag: -19; EP2 modulator: -15; NPY-Y1 PAM-ag: -14; PGE2 EP2 inh: 13; NPY-Y1 ant conf: 2; NPY-Y2 antag ct: 8

Results for CN(C)c1ccnc(SCc2ccccc2Cl)c1C#N ?
NPY-Y1 antag: 28*; NPY-Y2 antag: 8; NPY2 pot ag: -43; EP2 modulator: 26; NPY-Y1 PAM-ag: -93; PGE2 EP2 inh: 8; NPY-Y1 ant conf: 16; NPY-Y2 antag ct: 29*

Results for O=C(/C=C/c1ccccc1)c1ccc2c(c1)CCCCO2 ?
EP2 modulator: 2; PGE2 EP2 inh: 10

What do the screens show for `Cc1nn2c(NC(C)C)c3c(nc2c1-c1ccccc1)CCC3`?
NPY2 pot ag: -27; EP2 modulator: -27; NPY-Y1 PAM-ag: 8; PGE2 EP2 inh: 7

How did C#CCn1c(S(=O)(=O)Cc2ccc(OC)cc2)nc(-c2ccccc2)c1-c1ccccc1 do in these assays?
NPY-Y1 antag: 20*; NPY-Y2 antag: 12; NPY2 pot ag: -27; EP2 modulator: 45; NPY-Y1 PAM-ag: -4; PGE2 EP2 inh: -1; NPY-Y1 ant conf: 8; NPY-Y2 antag ct: 4

Results for CC(C)(C)C1CCc2c(sc3nc(SCC(=O)NCc4ccco4)[nH]c(=O)c23)C1 (centres undefined) ?
EP2 modulator: 40; PGE2 EP2 inh: 5

How did CCN(Cc1ccccc1)C(c1cccc(C#N)c1)c1nnnn1C(C)(C)C (centres undefined) do in these assays?
NPY-Y1 antag: 33*; NPY-Y2 antag: 8; NPY2 pot ag: -14; EP2 modulator: 43; NPY-Y1 PAM-ag: -14; PGE2 EP2 inh: 2; NPY-Y1 ant conf: 3; NPY-Y2 antag ct: 5

How did Cc1cc2nc(C3CCCCN3C(=O)c3cnn(C(C)C)c3)[nH]c2cc1C (centres undefined) do in these assays?
EP2 modulator: -47

How did CC(C)(C)NC(=O)C1CC(c2ccccc2O)=NO1 (centres undefined) do in these assays?
EP2 modulator: -37; PGE2 EP2 inh: 8

How did O=C(CSc1nnc(Cc2cccs2)n1CCc1ccccc1)N1CCCc2ccccc21 do in these assays?
NPY-Y1 antag: 22*; NPY-Y2 antag: 13; NPY2 pot ag: -19; EP2 modulator: -37; NPY-Y1 PAM-ag: -18; PGE2 EP2 inh: 15; NPY-Y1 ant conf: 7; NPY-Y2 antag ct: 6

Results for O=C(O)CC(Cc1ccccc1)c1ccc2c(c1)OCO2 (centres undefined) ?
NPY-Y1 antag: 23*; NPY-Y2 antag: 8; NPY2 pot ag: -28; EP2 modulator: 14; NPY-Y1 PAM-ag: -21; NPY-Y1 ant conf: 13; NPY-Y2 antag ct: 12
